Apaf-1 inh: inhibitors of human Apaf-1 apoptosome. inhibition, % at 20 µM. O14727. 330,000 tested, 0.71% active. AID 489030. reconstituted apoptosome caspase-3 activity, DEVD-Rh110 fluorescence; active means inhibition of at least 40% at 20 µM;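 further: plate controls were DMSO wells for no effect and DEVD-CHO caspase inhibitor wells for full effect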
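Material: reconstituted apoptosome with Apaf-1, cytochrome c, caspase-9, procaspase-3, dATP / Buffer or medium: pH 7.5 Hepes buffer with CHAPS, BSA, DTT / Also added: cytochrome c with DEVD-Rh110 / Schedule: compound with Apaf-1, dATP, procaspase-3 30 min, then 50 min reaction, room temperature / Technique: rhodamine 110 fluorescence at Ex 480/Em 540 nm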
PAFAH2 FP inh: PAFAH2 (human) inhibition | AID 492956 | Q99487 | recombinant PAFAH2, FP-rhodamine activity probe, fluorescence polarization | inhibition, % at 3.39 µM | 340,000 tested, 0.99% active;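 active means inhibition above the mean over all tested compounds plus 3 SD, cut at about 30% in these data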;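 further: inhibitors block probe labeling of enzyme so polarization drops; 0% = enzyme with DMSO and 100% = wells lacking PAFAH2 protein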
pPAFAH inh: pPAFAH (human) enzyme inhibition; Q13093; recombinant pPAFAH, FP-rhodamine probe fluorescence polarization; inhibition, % at 3.39 µM; 330,000 tested, 1.5% active; AID 463082;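 active means inhibition above the mean inhibition across the screen plus 3 SD, cut at about 25% in these data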;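 further: inhibitors block binding of the rhodamine activity-based probe so polarization drops; 0% = enzyme with DMSO and 100% = wells lacking pPAFAH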
Target sequence (Q13093 whole entry, looked up): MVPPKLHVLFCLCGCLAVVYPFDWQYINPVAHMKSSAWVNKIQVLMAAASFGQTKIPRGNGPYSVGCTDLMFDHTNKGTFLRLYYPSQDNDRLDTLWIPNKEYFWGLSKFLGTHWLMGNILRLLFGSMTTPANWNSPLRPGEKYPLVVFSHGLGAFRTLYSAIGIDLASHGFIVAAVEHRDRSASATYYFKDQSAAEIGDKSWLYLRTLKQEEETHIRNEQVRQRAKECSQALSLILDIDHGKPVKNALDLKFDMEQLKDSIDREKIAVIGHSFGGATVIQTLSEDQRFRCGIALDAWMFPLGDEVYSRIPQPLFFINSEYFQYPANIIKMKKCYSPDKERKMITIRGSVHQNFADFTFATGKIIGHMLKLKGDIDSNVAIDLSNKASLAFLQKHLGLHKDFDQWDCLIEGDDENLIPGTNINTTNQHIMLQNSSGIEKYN
PAFAH1B2 inh: PAFAH1B2 (human) inhibition | P68402 | AID 492953 | recombinant PAFAH1B2, FP-rhodamine activity probe, fluorescence polarization | inhibition, % at 3.39 µM | 340,000 tested, 1.2% active;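 active means inhibition above the mean of all tested compounds plus 3 SD, cut at about 24% in these data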;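 further: 0% = enzyme with DMSO and 100% = wells lacking PAFAH1B2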
PAFAH1B3 inh: PAFAH1B3 (human) inhibition; 340,000 tested, 0.28% active; inhibition, % at 3.39 µM; recombinant PAFAH1B3, FP-rhodamine probe, fluorescence polarization; AID 492972;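 active means inhibition above the screen-wide average of all tested compounds plus 3 SD, cut at about 25% in these data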;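 further: 0% = enzyme with DMSO only and 100% = wells lacking PAFAH1B3 protein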
pPAFAH confirm: pPAFAH (human) inhibition, confirmed; 2,300 tested, 72% active; recombinant pPAFAH, FP-Rh probe fluorescence polarization; AID 463230; inhibition, % at 3.39 µM; shares compounds with pPAFAH inh;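 active means mean inhibition of the triplicate above the hit cutoff set for the earlier primary screen, cut at about 25% in these data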;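 further: 0% = enzyme with DMSO and 100% = wells lacking pPAFAH enzyme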
The depositor's hits bear a star; . = no result given. Compounds with a hit are over-represented: about 3.1% of the library has one in this group of screens.

SMILES	Apaf-1 inh	PAFAH2 FP inh	pPAFAH inh	PAFAH1B2 inh	PAFAH1B3 inh	pPAFAH confirm
O=C(O)c1ccc(N/N=C/c2ccc(-c3cc(Cl)ccc3Cl)o2)cc1	15	20	37*	13	17	56*
O=C1NC(=Nc2ccc(O)cc2)S/C1=C\C=C\c1ccco1	-2	8	53*	1	10	14
Cc1ccc(SCCC(=O)OCn2nnc3ccccc3c2=O)cc1	4	3	13	22	2	.
Cc1ccc(OCCC(=O)OCC(=O)Nc2ccc(N3CCOCC3)cc2)cc1	14	3	20	9	8	.
O=C(Nc1ccc2ccccc2c1)C(=O)C1C(=O)Nc2ccccc21 (stereo not drawn)	-13	.	7	.	.	.
Cc1ccc(C(=O)NCCCN2CCOCC2)cc1S(=O)(=O)N1CCOCC1	-6	-1	3	2	5	.
CCNc1oc(-c2ccccc2F)nc1S(=O)(=O)c1ccccc1	0	-4	-2	-1	1	.
CCOC(=O)c1cc(C#N)c(SCC(=O)OC)[nH]c1=O	-31	-6	35*	3	5	1
COc1ccc(C(=O)N2CCCCCC2)cc1S(=O)(=O)N1CCOCC1	-3	7	3	6	4	.
O=C(CNC(=S)N(CCCN1CCOCC1)Cc1cccs1)NCCCN1CCOCC1	4	4	2	6	4	.
COc1ccc(S(=O)(=O)Nc2ccc(S(=O)(=O)N3CCCC3)cc2)cc1	-18	3	2	5	-4	.
O=C(Oc1ccc(OC(=O)C2CCC2)cc1)C1CCC1	4	3	42*	3	1	-3
CCn1c2ccccc2c2cc(NC(=O)CN(C)CC(=O)Nc3ccc(N4CCOCC4)cc3)ccc21	10	1	38*	5	4	39*
S=C(Nc1ccc(Br)cc1)NC1CCCCC1	3	1	5	11	9	.
COc1cc(S(=O)(=O)N(C)C2CCCCC2)c(C)cc1C	.	2	.	2	12	.
O=C(O)c1ccc(N/N=C/c2ccc(-c3cccc(Cl)c3)o2)cc1	-9	16	65*	5	18	47*
Cc1cccc(NS(=O)(=O)c2ccc3c(c2)oc(=O)n3C)c1C	1	-2	.	0	2	.
CCN(CC)C(=O)[C@H]1CC(CC(=O)NCc2cccc(C(F)(F)F)c2)C(=O)N2CCc3c([nH]c4ccccc34)[C@]12C (stereo partly drawn)	26	-4	3	2	5	.
N#Cc1c(N)[nH]c(=S)c(C#N)c1-c1ccccc1	8	11	5	9	2	.
Cc1ccc([N+](=O)[O-])cc1-c1[nH]c(-c2ccc(O)c(O)c2)nc1-c1ccccc1	18	-2	65*	3	19	83*
O=C(NNC(=S)Nc1ccc(Cl)c(Cl)c1)c1ccccn1	-6	9	37*	20	15	51*
C(=C\c1ccco1)/C1=NN(c2ccccc2)C(c2ccco2)C1 (stereo not drawn)	20	4	40*	-1	3	15
COc1cccc(N2CCN(C(=O)c3cc(-c4ccccc4)nc4c3cnn4C(C)C)CC2)c1	11	-3	10	-5	-10	.
CCNc1ccc(Br)cc(C(=O)/C=C/c2ccc(Cl)cc2Cl)c1=O	34	33*	66*	3	16	34*
O=C(O)c1ccc(-c2ccc(/C=N/Nc3ccc([N+](=O)[O-])cc3)o2)cc1	0	10	47*	6	10	38*
SMILES	Apaf-1 inh	PAFAH2 FP inh	pPAFAH inh	PAFAH1B2 inh	PAFAH1B3 inh	pPAFAH confirm
NNC(=S)Nc1cccc(-c2n[nH]c(=S)o2)c1	-15	12	39*	5	21	7
O=[N+]([O-])c1cc(C(F)(F)F)cc([N+](=O)[O-])c1NN=C1CCCCC1	7	7	35*	10	6	3
O=C(COC(=O)c1ccc2[nH]c3c(c2c1)CCCC3)Nc1ccccc1	-4	77*	43*	3	-2	41*
COC(=O)c1c(N)n(CCCN2CCOCC2)c2nc3ccccc3nc12	-72	1	1	0	6	.
CCCCC(=O)N/N=C/c1ccc(-c2ccc([N+](=O)[O-])cc2)o1	0	8	8	3	-2	.
CCCCc1n[nH]c(=S)n1Cc1ccccc1	-1	4	4	15	1	.
CCn1c(SCC(=O)Nc2ccc3c(c2)c2ccccc2n3CC)nnc1-c1ccco1	24	22	56*	4	2	42*
O=C1c2ccccc2[C@@H]2C[C@@H](O)[C@H](Nc3cccc(Cl)n3)CCN12	6	69*	36*	2	9	23
CCOc1ccc(NS(=O)(=O)c2ccc(C(=O)NCC(c3ccc(OC)cc3)N3CCCC3)cc2)cc1 (stereo not drawn)	26	8	49*	2	3	41*
O=C(O)c1ccc(N/N=C/c2ccc(-c3ccc(Cl)cc3Cl)o2)cc1	5	21	51*	11	11	47*
O=c1cc2oc3cc(O)c(O)cc3c(-c3ccccc3[N+](=O)[O-])c-2cc1O	20	57*	88*	17	13	83*
Cc1oc(-c2ccc(Cl)cc2)cc1-c1nn2c(-c3ccoc3C)nnc2s1	35	28	53*	3	-1	43*
O=C(CNC(=O)c1ccccc1)OCC(=O)N1N=C(c2ccc(Cl)cc2)CC1c1ccco1 (stereo not drawn)	36	9	14	0	9	.
CCn1c(SCc2nc3sc(C(=O)O)c(C)c3c(=O)[nH]2)nc2ccccc21	4	16	48*	12	43*	47*
Cc1ccc(S(=O)(=O)N[C@H](C(=O)OCC(=O)N2N=C(c3ccc(Cl)cc3)CC2c2ccco2)C(C)C)cc1 (stereo partly drawn)	27	1	40*	-8	0	9
Cc1ccc2c(c1)C(=O)C(=O)N2Cc1ccc(F)cc1	20	3	6	-4	7	.
O=C1COc2ccc(N3C(=O)C=CC3=O)cc2N1	-21	.	0	.	.	.
Cc1ccc(/C=C2/SC(=S)N(C3CCCCC3)C2=O)o1	-33	11	37*	-1	-3	11
Cc1ccc(S(=O)(=O)N(C)C)cc1NC(=O)CN1C(=O)NC(Cc2ccccc2)C1=O (stereo not drawn)	-7	-3	42*	2	-2	-3
